From ChEMBL document CHEMBL1157638, “Fluorescent epigenetic small molecule induces expression of the tumor suppressor ras-association domain family 1A and inhibits human prostate xenograft” (J Med Chem, 2010)

What was measured:
OVCAR-3 [1] = experiment: Growth inhibition of human OVCAR-3 cells assessed as cell growth at 10 uM relative to untreated control; assay type: functional; conditions: read-out: Activity
A549 = experiment: Growth inhibition of human A549 cells assessed as cell growth at 100 nM relative to untreated control; assay type: functional; conditions: read-out: Activity
SK-MEL-2 = experiment: Growth inhibition of human SK-MEL-2 cells assessed as cell growth at 1 uM relative to untreated control; assay type: functional; conditions: read-out: Activity
MDA-MB-231 = experiment: Growth inhibition of human MDA-MB-231 cells; assay type: functional
OVCAR-8 = experiment: Growth inhibition of human OVCAR8 cells assessed as cell growth at 1 uM relative to untreated control; assay type: functional; conditions: read-out: Activity
UO-31 = experiment: Growth inhibition of human UO31 cells assessed as cell growth at 10 uM relative to untreated control; assay type: functional; conditions: read-out: Activity
SF-268 = experiment: Growth inhibition of human SF268 cells assessed as cell growth at 10 nM relative to untreated control; assay type: functional; conditions: read-out: Activity
RXF 393 = experiment: Growth inhibition of human RXF393 cells assessed as cell growth at 1 nM relative to untreated control; assay type: functional; conditions: read-out: Activity
SNB-19 = experiment: Growth inhibition of human SNB19 cells assessed as cell growth at 10 uM relative to untreated control; assay type: functional; conditions: read-out: Activity
786-0 [2] = experiment: Growth inhibition of human 786-0 cells assessed as cell growth at 1 uM relative to untreated control; assay type: functional; conditions: read-out: Activity
M14 [3] = experiment: Growth inhibition of human M14 cells assessed as cell growth at 1 uM relative to untreated control; assay type: functional; conditions: read-out: Activity
[4] = Growth inhibition of human […] cells assessed as cell growth at 1 uM relative to untreated control; assay type: functional; conditions: read-out: Activity
M14 [5] = experiment: Growth inhibition of human M14 cells assessed as cell growth at 100 nM relative to untreated control; assay type: functional; conditions: read-out: Activity
OVCAR-4 [6] = experiment: Growth inhibition of human OVCAR4 cells assessed as cell growth at 10 uM relative to untreated control; assay type: functional; conditions: read-out: Activity
PC-3 [7] = experiment: Drug uptake in cytoplasm of human PC3 cells at 5 uM by confocal microscopy; assay type: ADME, cell-based; conditions: pc-3, 5 µM
Summary of the method: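 PC-3 cells were plated overnight on fibronectin/[…]-coated slides and treated with 5 μM compound or DMSO for 1-6 h. Cells were PBS-washed, fixed in 4% formaldehyde, and stained with propidium iodide (nuclei) and anti-DNMT3a or anti-DNMT3b antibody. The compound was excited at 725 nm by multiphoton laser and imaged through a 500-550 nm filter by confocal microscopy.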

UACC-257 [8] = experiment: Growth inhibition of human UACC257 cells; assay type: functional
SNB-75 = experiment: Growth inhibition of human SNB75 cells assessed as cell growth at 100 nM relative to untreated control; assay type: functional; conditions: read-out: Activity
HCC 2998 = experiment: Growth inhibition of human HCC2998 cells assessed as cell growth at 1 nM relative to untreated control; assay type: functional; conditions: read-out: Activity
Summary of the method: (§1)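 Run externally at the National Cancer Institute as a 59-cell-line panel screen, with concentrations up to 100 μM. Growth was scored relative to control, where negative growth or total cell kill was possible. Data are in the Supporting Information.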

HT-29 [9] = experiment: Growth inhibition of human HT-29 cells assessed as cell growth at 100 nM relative to untreated control; assay type: functional; conditions: read-out: Activity
Malme-3M = experiment: Growth inhibition of human MALME-3M cells assessed as cell growth at 10 nM relative to untreated control; assay type: functional; conditions: read-out: Activity
OVCAR-4 [10] = experiment: Growth inhibition of human OVCAR4 cells assessed as cell growth at 1 uM relative to untreated control; assay type: functional; conditions: read-out: Activity
NCI-H522 = experiment: Growth inhibition of human NCI-H522 cells; assay type: functional
SK-MEL-5 = experiment: Growth inhibition of human SK-MEL-5 cells; assay type: functional
786-0 [11] = experiment: Growth inhibition of human 786-0 cells assessed as cell growth at 100 nM relative to untreated control; assay type: functional; conditions: read-out: Activity
IGROV-1 = experiment: Growth inhibition of human IGROV1 cells assessed as cell growth at 1 uM relative to untreated control; assay type: functional; conditions: read-out: Activity
SN12C = experiment: Growth inhibition of human SN12C cells; assay type: functional
NCI-H322M = experiment: Growth inhibition of human NCI-H322M cells assessed as cell growth at 100 nM relative to untreated control; assay type: functional; conditions: read-out: Activity
K562 = experiment: Growth inhibition of human K562 cells assessed as cell growth at 10 nM relative to untreated control; assay type: functional; conditions: read-out: Activity
HT-29 [12] = experiment: Growth inhibition of human HT-29 cells assessed as cell growth at 1 uM relative to untreated control; assay type: functional; conditions: read-out: Activity
DU-145 = experiment: Growth inhibition of human DU145 cells assessed as cell growth at 10 uM relative to untreated control; assay type: functional; conditions: read-out: Activity; summary of the method: as §1
ACHN = experiment: Growth inhibition of human ACHN cells assessed as cell growth at 1 uM relative to untreated control; assay type: functional; conditions: read-out: Activity
PC-3 [13] = experiment: Growth inhibition of human PC3 cells assessed as cell growth at 1 nM relative to untreated control; assay type: functional; conditions: read-out: Activity
OVCAR-3 [14] = experiment: Growth inhibition of human OVCAR-3 cells assessed as cell growth at 1 uM relative to untreated control; assay type: functional; conditions: read-out: Activity
CAKI-1 = experiment: Growth inhibition of human Caki1 cells assessed as cell growth at 10 uM relative to untreated control; assay type: functional; conditions: read-out: Activity; summary of the method: as §1
UACC-257 [15] = experiment: Growth inhibition of human UACC257 cells assessed as cell growth at 100 nM relative to untreated control; assay type: functional; conditions: read-out: Activity
HOP-62 = experiment: Growth inhibition of human HOP62 cells assessed as cell growth at 1 nM relative to untreated control; assay type: functional; conditions: read-out: Activity; summary of the method: as §1
MDA-MB-435 = experiment: Growth inhibition of human MDA-MB-435 cells assessed as cell growth at 100 nM relative to untreated control; assay type: functional; conditions: read-out: Activity
NCI-H460 [16] = experiment: Growth inhibition of human NCI-H460 cells assessed as cell growth at 1 uM relative to untreated control; assay type: functional; conditions: read-out: Activity
BT-549 = experiment: Growth inhibition of human BT549 cells assessed as cell growth at 100 nM relative to untreated control; assay type: functional; conditions: read-out: Activity
COLO 205 = experiment: Growth inhibition of human COLO205 cells assessed as cell growth at 100 nM relative to untreated control; assay type: functional; conditions: read-out: Activity; summary of the method: as §1
NCI-H460 [17] = experiment: Growth inhibition of human NCI-H460 cells; assay type: functional
SK-OV-3 = experiment: Growth inhibition of human SKOV3 cells assessed as cell growth at 1 uM relative to untreated control; assay type: functional; conditions: read-out: Activity
SW-620 = experiment: Growth inhibition of human SW620 cells; assay type: functional
SF-539 = experiment: Growth inhibition of human SF539 cells assessed as cell growth at 1 uM relative to untreated control; assay type: functional; conditions: read-out: Activity
[18] = read-out: LC50 (the source's name)

SMILES: COc1ccc2c(c1)[nH]c1c(C)c(OS(=O)(=O)c3cccc4c(N(C)C)cccc34)ccc12
- growth at 10 µM (OVCAR-3 [1]): -9%
- growth at 0.1 µM (A549): 95%
- growth at 1 µM (SK-MEL-2): 50%
- GI50 (MDA-MB-231): 9.3 µM
- TGI (MDA-MB-231): > 100 µM
- CC50 (MDA-MB-231; [18]): > 100 µM
- growth at 1 µM (OVCAR-8): 44%
- growth at 10 µM (UO-31): 24%
- growth at 0.01 µM (SF-268): 111%
- growth at 0.001 µM (RXF 393): 103%
- growth at 10 µM (SNB-19): 27%
- growth at 1 µM (786-0 [2]): 30%
- growth at 1 µM (M14 [3]): 29%
- growth at 1 µM [4]: 1%
- growth at 0.1 µM (M14 [5]): 100%
- growth at 10 µM (OVCAR-4 [6]): 30%
- Drug uptake (PC-3 [7]): Active
- GI50 (UACC-257 [8]): 11.5 µM
- TGI (UACC-257 [8]): > 100 µM
- CC50 (UACC-257 [8]; [18]): > 100 µM
- growth at 0.1 µM (SNB-75): 99%
- growth at 0.001 µM (HCC 2998): 99%
- growth at 0.1 µM (HT-29 [9]): 96%
- growth at 0.01 µM (Malme-3M): 89%
- growth at 1 µM (OVCAR-4 [10]): 44%
- GI50 (NCI-H522): 9.97 µM
- TGI (NCI-H522): > 100 µM
- CC50 (NCI-H522; [18]): > 100 µM
- GI50 (SK-MEL-5): 2.73 µM
- TGI (SK-MEL-5): 9.34 µM
- CC50 (SK-MEL-5; [18]): > 100 µM
- growth at 0.1 µM (786-0 [11]): 105%
- growth at 1 µM (IGROV-1): 59%
- GI50 (SN12C): 11.3 µM
- TGI (SN12C): > 100 µM
- CC50 (SN12C; [18]): > 100 µM
- growth at 0.1 µM (NCI-H322M): 94%
- growth at 0.01 µM (K562): 98%
- growth at 1 µM (HT-29 [12]): 13%
- growth at 10 µM (DU-145): 2%
- growth at 1 µM (ACHN): 43%
- growth at 0.001 µM (PC-3 [13]): 101%
- growth at 1 µM (OVCAR-3 [14]): -35%
- growth at 10 µM (CAKI-1): 26%
- growth at 0.1 µM (UACC-257 [15]): 97%
- growth at 0.001 µM (HOP-62): 101%
- growth at 0.1 µM (MDA-MB-435): 83%
- growth at 1 µM (NCI-H460 [16]): 9%
- growth at 0.1 µM (BT-549): 93%
- growth at 0.1 µM (COLO 205): 95%
- GI50 (NCI-H460 [17]): 3.46 µM
- TGI (NCI-H460 [17]): 55.5 µM
- CC50 (NCI-H460 [17]; [18]): > 100 µM
- growth at 1 µM (SK-OV-3): 32%
- GI50 (SW-620): 4.32 µM
- TGI (SW-620): > 100 µM
- CC50 (SW-620; [18]): > 100 µM
- growth at 1 µM (SF-539): -30%
